How the values were obtained:
Assay type in all cases: functional
Escherichia coli [1] = assay: Bactericidal activity against Escherichia coli NIHJ JC-2 preincubated for 1 min before addition of growth medium measured after 40 to 48 hrs
Escherichia coli [2] = assay: Bactericidal activity against Escherichia coli NIHJ JC-2 preincubated for 3 mins before addition of growth medium measured after 40 to 48 hrs
Escherichia coli [3] = assay: Bactericidal activity against Escherichia coli NIHJ JC-2 preincubated for 5 mins before addition of growth medium measured after 40 to 48 hrs
Pseudomonas aeruginosa [4] = assay: Bactericidal activity against Pseudomonas aeruginosa PAO1 preincubated for 1 min before addition of growth medium measured after 40 to 48 hrs
Pseudomonas aeruginosa [5] = assay: Bactericidal activity against Pseudomonas aeruginosa PAO1 preincubated for 3 mins before addition of growth medium measured after 40 to 48 hrs
Pseudomonas aeruginosa [6] = assay: Bactericidal activity against Pseudomonas aeruginosa PAO1 preincubated for 5 mins before addition of growth medium measured after 40 to 48 hrs
Staphylococcus aureus [7] = assay: Antibacterial activity against Staphylococcus aureus 209PJC after 24 hrs
In short: (§1)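 Value is the minimal inhibitory concentration (MIC) against the test organism, read after 24 h of incubation.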

Staphylococcus aureus [8] = assay: Antibacterial activity against methicillin-resistant Staphylococcus aureus 97-115 after 24 hrs
In short: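 Read-out is the minimal inhibitory concentration (MIC), taken after 24 h incubation with the test organism.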

Escherichia coli [9] = assay: Antibacterial activity against Escherichia coli NIHJ JC-2 after 24 hrs; in short: as §1
Pseudomonas aeruginosa [10] = assay: Antibacterial activity against Pseudomonas aeruginosa PAO1; in short: as §1
Staphylococcus aureus [11] = assay: Bactericidal activity against Staphylococcus aureus 209PJC preincubated for 1 min before addition of growth medium measured after 40 to 48 hrs
Staphylococcus aureus [12] = assay: Bactericidal activity against Staphylococcus aureus 209PJC preincubated for 3 mins before addition of growth medium measured after 40 to 48 hrs
Staphylococcus aureus [13] = assay: Bactericidal activity against Staphylococcus aureus 209PJC preincubated for 5 mins before addition of growth medium measured after 40 to 48 hrs
Staphylococcus aureus [14] = assay: Bactericidal activity against methicillin-resistant Staphylococcus aureus 97-115 preincubated for 1 min before addition of growth medium measured after 40 to 48 hrs
In short: (§2)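 Read-out is the minimal bactericidal concentration (MBC), taken after 1, 3 and 5 min contact of compound with the test organism.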

Staphylococcus aureus [15] = assay: Bactericidal activity against methicillin-resistant Staphylococcus aureus 97-115 preincubated for 3 mins before addition of growth medium measured after 40 to 48 hrs; in short: as §2
Staphylococcus aureus [16] = assay: Bactericidal activity against methicillin-resistant Staphylococcus aureus 97-115 preincubated for 5 mins before addition of growth medium measured after 40 to 48 hrs; in short: as §2
Staphylococcus aureus [17] = assay: Bactericidal activity against methicillin-resistant Staphylococcus aureus 97-53 preincubated for 1 min before addition of growth medium measured after 40 to 48 hrs; in short: as §2
Staphylococcus aureus [18] = assay: Bactericidal activity against methicillin-resistant Staphylococcus aureus 97-53 preincubated for 3 mins before addition of growth medium measured after 40 to 48 hrs; in short: as §2
Staphylococcus aureus [19] = assay: Bactericidal activity against methicillin-resistant Staphylococcus aureus 97-53 preincubated for 5 mins before addition of growth medium measured after 40 to 48 hrs; in short: as §2
Staphylococcus aureus [20] = assay: Bactericidal activity against methicillin-resistant Staphylococcus aureus KM 97-108 preincubated for 1 min before addition of growth medium measured after 40 to 48 hrs; in short: as §2
Staphylococcus aureus [21] = assay: Bactericidal activity against methicillin-resistant Staphylococcus aureus KM 97-108 preincubated for 3 mins before addition of growth medium measured after 40 to 48 hrs; in short: as §2
Staphylococcus aureus [22] = assay: Bactericidal activity against methicillin-resistant Staphylococcus aureus KM 97-108 preincubated for 5 mins before addition of growth medium measured after 40 to 48 hrs; in short: as §2
Enterococcus [23] = assay: Bactericidal activity against vancomycin-resistant Enterococcus 49 preincubated for 1 min before addition of growth medium measured after 40 to 48 hrs; in short: as §2
Enterococcus [24] = assay: Bactericidal activity against vancomycin-resistant Enterococcus 49 preincubated for 3 mins before addition of growth medium measured after 40 to 48 hrs; in short: as §2
Enterococcus [25] = assay: Bactericidal activity against vancomycin-resistant Enterococcus 49 preincubated for 5 mins before addition of growth medium measured after 40 to 48 hrs; in short: as §2
Pseudomonas aeruginosa [26] = assay: Bactericidal activity against Pseudomonas aeruginosa 12 preincubated for 1 min before addition of growth medium measured after 40 to 48 hrs
Pseudomonas aeruginosa [27] = assay: Bactericidal activity against Pseudomonas aeruginosa 12 preincubated for 3 mins before addition of growth medium measured after 40 to 48 hrs
Pseudomonas aeruginosa [28] = assay: Bactericidal activity against Pseudomonas aeruginosa 12 preincubated for 5 mins before addition of growth medium measured after 40 to 48 hrs

| SMILES | MBC (Escherichia coli [1]) | MBC (Escherichia coli [2]) | MBC (Escherichia coli [3]) | MBC (Pseudomonas aeruginosa [4]) | MBC (Pseudomonas aeruginosa [5]) | MBC (Pseudomonas aeruginosa [6]) | MIC (Staphylococcus aureus [7]) | MIC (Staphylococcus aureus [8]) | MIC (Escherichia coli [9]) | MIC (Pseudomonas aeruginosa [10]) | MBC (Staphylococcus aureus [11]) | MBC (Staphylococcus aureus [12]) | MBC (Staphylococcus aureus [13]) | MBC (Staphylococcus aureus [14]) | MBC (Staphylococcus aureus [15]) | MBC (Staphylococcus aureus [16]) | further results |
| --- | --- | --- | --- | --- | --- | --- | --- | --- | --- | --- | --- | --- | --- | --- | --- | --- | --- |
| CC(=O)O.CCCCCCCCNC1=NC(C)(C)NC(NCCc2ccccc2)=N1 | 6.3 µg/mL | 3.1 µg/mL | 3.1 µg/mL | 6.3 µg/mL | 6.3 µg/mL | 3.1 µg/mL | 0.8 µg/mL | 1.6 µg/mL | 25 µg/mL | 25 µg/mL | 50 µg/mL | 12.5 µg/mL | 12.5 µg/mL | > 100 µg/mL | > 100 µg/mL | > 100 µg/mL | – |
| CCCCCCCCCCNC1=NC(C)(C)NC(NCCc2ccc(OC)cc2)=N1.Cl | 3.1 µg/mL | 1.6 µg/mL | 1.6 µg/mL | 3.1 µg/mL | 3.1 µg/mL | 1.6 µg/mL | 0.4 µg/mL | 0.8 µg/mL | 50 µg/mL | 50 µg/mL | 50 µg/mL | 12.5 µg/mL | 6.3 µg/mL | 25 µg/mL | 6.3 µg/mL | 6.3 µg/mL | – |
| CC(=O)O.CCCCCCCCCNC1=NC(C)(C)NC(Nc2ccccc2)=N1 | 12.5 µg/mL | 6.3 µg/mL | 3.1 µg/mL | 6.3 µg/mL | 3.1 µg/mL | 3.1 µg/mL | 0.8 µg/mL | 0.8 µg/mL | 12.5 µg/mL | 12.5 µg/mL | 12.5 µg/mL | 6.3 µg/mL | 6.3 µg/mL | 25 µg/mL | 25 µg/mL | 25 µg/mL | – |
| CC(=O)O.CCCCCCCCCNC1=NC(C)(C)NC(NCCc2ccccc2)=N1 | 12.5 µg/mL | 3.1 µg/mL | 3.1 µg/mL | 12.5 µg/mL | 3.1 µg/mL | 1.6 µg/mL | 0.4 µg/mL | 0.8 µg/mL | 12.5 µg/mL | 12.5 µg/mL | 25 µg/mL | 12.5 µg/mL | 6.3 µg/mL | 25 µg/mL | 12.5 µg/mL | 6.3 µg/mL | – |
| CC(=O)O.CCCCCCCCNC1=NC(NCCCCC)=NC(C)(C)N1 | 12.5 µg/mL | 6.3 µg/mL | 6.3 µg/mL | 6.3 µg/mL | 3.1 µg/mL | 3.1 µg/mL | 1.6 µg/mL | 1.6 µg/mL | 25 µg/mL | 25 µg/mL | 3.1 µg/mL | 3.1 µg/mL | 3.1 µg/mL | 6.3 µg/mL | 3.1 µg/mL | 3.1 µg/mL | – |
| CC(=O)O.CCCCCCCCNC1=NC(C)(C)NC(NCCCC)=N1 | 50 µg/mL | 25 µg/mL | 12.5 µg/mL | 50 µg/mL | 25 µg/mL | 12.5 µg/mL | 1.6 µg/mL | 3.1 µg/mL | 25 µg/mL | 50 µg/mL | 25 µg/mL | 12.5 µg/mL | 6.3 µg/mL | 25 µg/mL | 12.5 µg/mL | 12.5 µg/mL | – |
| CC(=O)O.CCCCCCCCCCCCNC1=NC(C)(C)NC(NCC)=N1 | 12.5 µg/mL | 3.1 µg/mL | 3.1 µg/mL | 3.1 µg/mL | 3.1 µg/mL | 3.1 µg/mL | 0.8 µg/mL | 1.6 µg/mL | 12.5 µg/mL | 50 µg/mL | 3.1 µg/mL | 3.1 µg/mL | 1.6 µg/mL | 25 µg/mL | 12.5 µg/mL | 6.3 µg/mL | – |
| CC(=O)O.CCCCCCCCNC1=NC(C)(C)NC(NCc2ccc(C)cc2)=N1 | 12.5 µg/mL | 6.3 µg/mL | 6.3 µg/mL | 12.5 µg/mL | 6.3 µg/mL | 3.1 µg/mL | 0.4 µg/mL | 0.4 µg/mL | 12.5 µg/mL | 12.5 µg/mL | 6.3 µg/mL | 3.1 µg/mL | 3.1 µg/mL | 25 µg/mL | 25 µg/mL | 12.5 µg/mL | MBC (Staphylococcus aureus [17]): 50 µg/mL; MBC (Staphylococcus aureus [18]): 50 µg/mL; MBC (Staphylococcus aureus [19]): 25 µg/mL; MBC (Staphylococcus aureus [20]): 50 µg/mL; MBC (Staphylococcus aureus [21]): 50 µg/mL; MBC (Staphylococcus aureus [22]): 25 µg/mL; MBC (Enterococcus [23]): 25 µg/mL; MBC (Enterococcus [24]): 25 µg/mL; MBC (Enterococcus [25]): 12.5 µg/mL; MBC (Pseudomonas aeruginosa [26]): 6.3 µg/mL; MBC (Pseudomonas aeruginosa [27]): 6.3 µg/mL; MBC (Pseudomonas aeruginosa [28]): 3.1 µg/mL |
| CC(=O)O.CCCCCCCCNC1=NC(C)(C)NC(Nc2ccccc2)=N1 | 12.5 µg/mL | 6.3 µg/mL | 6.3 µg/mL | 25 µg/mL | 12.5 µg/mL | 6.3 µg/mL | 1.6 µg/mL | 1.6 µg/mL | 25 µg/mL | 50 µg/mL | 25 µg/mL | 6.3 µg/mL | 6.3 µg/mL | 25 µg/mL | 12.5 µg/mL | 12.5 µg/mL | – |
| CC(=O)O.CCCCCCCNC1=NC(C)(C)NC(NCCCCCCC)=N1 | 6.3 µg/mL | 3.1 µg/mL | 3.1 µg/mL | 3.1 µg/mL | 1.6 µg/mL | 1.6 µg/mL | 0.8 µg/mL | 0.8 µg/mL | 12.5 µg/mL | 50 µg/mL | 6.3 µg/mL | 6.3 µg/mL | 3.1 µg/mL | 25 µg/mL | 25 µg/mL | 12.5 µg/mL | – |

From ChEMBL document CHEMBL1143313, “Synthesis of novel 4,6-di(substituted)amino-1,2-dihydro-1,3,5-triazine derivatives as topical antiseptic agents” (2009)
